System: Fibroblast
Experiment: Multiplex assay against human fibroblast
Type: toxicity, cell-based
Outline: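 Tubulin, mitochondrial-mass and membrane-permeability phenotypes are per cents of healthy-nucleus cells. Cells were gated by CellPathfinder machine learning into Hoechst high-intensity objects or normal cells, normal cells into healthy, pyknosed or fragmented nuclei, and pyknosed cells into mitotic or apoptotic. Before that, live cells stained at seeding with Hoechst33342, BioTracker Green Microtubule Cytoskeleton Dye, MitoTracker Red and Annexin V Alexa Fluor 680 were imaged on a CQ1 microscope at 37°C and 5% CO2 after compound addition.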

[1] = 12 h, 1 µM, compound concentration 1 uM, replicate 1
[2] = 12 h, 1 µM, compound concentration 1 uM, replicate 2
[3] = 12 h, 10 µM, compound concentration 10 uM, replicate 1
[4] = 12 h, 10 µM, compound concentration 10 uM, replicate 2
[5] = 24 h, 1 µM, compound concentration 1 uM, replicate 1
[6] = 24 h, 1 µM, compound concentration 1 uM, replicate 2
[7] = 24 h, 10 µM, compound concentration 10 uM, replicate 1
[8] = 24 h, 10 µM, compound concentration 10 uM, replicate 2
[9] = 48 h, 1 µM, compound concentration 1 uM, replicate 1
[10] = 48 h, 1 µM, compound concentration 1 uM, replicate 2
[11] = 48 h, 10 µM, compound concentration 10 uM, replicate 1
[12] = 48 h, 10 µM, compound concentration 10 uM, replicate 2

SMILES: COc1cc(-n2cnc3cc(-c4ccc(Cl)cc4)sc3c2=O)ccc1OCCN1CCCC1
- Population Apoptotic (%) [1]: 52%
- Population Fragmented Nuclei (%) [1]: 32%
- Population Healthy Nuclei (%) [1]: 49%
- Population Hoechst High Intensity Objects (%) [1]: 13%
- Population Membrane Permeable-Phenotype (%) [1]: 23%
- Population Mitochondria Different-Phenotype (%) [1]: 13%
- Population Mitotic Cells (%) [1]: 47%
- Population Normal (%) [1]: 86%
- Population Pyknosed Nuclei (%) [1]: 18%
- Population Tubulin-Different-Phenotype (%) [1]: 38%
- Total Cell Count [1]: 121
- Population Apoptotic (%) [2]: 71%
- Population Fragmented Nuclei (%) [2]: 11%
- Population Healthy Nuclei (%) [2]: 77%
- Population Hoechst High Intensity Objects (%) [2]: 16%
- Population Membrane Permeable-Phenotype (%) [2]: 10%
- Population Mitochondria Different-Phenotype (%) [2]: 44%
- Population Mitotic Cells (%) [2]: 28%
- Population Normal (%) [2]: 84%
- Population Pyknosed Nuclei (%) [2]: 11%
- Population Tubulin-Different-Phenotype (%) [2]: 34%
- Total Cell Count [2]: 78
- Population Apoptotic (%) [3]: 62%
- Population Fragmented Nuclei (%) [3]: 33%
- Population Healthy Nuclei (%) [3]: 26%
- Population Hoechst High Intensity Objects (%) [3]: 14%
- Population Membrane Permeable-Phenotype (%) [3]: 21%
- Population Mitochondria Different-Phenotype (%) [3]: 53%
- Population Mitotic Cells (%) [3]: 37%
- Population Normal (%) [3]: 85%
- Population Pyknosed Nuclei (%) [3]: 40%
- Population Tubulin-Different-Phenotype (%) [3]: 87%
- Total Cell Count [3]: 141
- Population Apoptotic (%) [4]: 26%
- Population Fragmented Nuclei (%) [4]: 22%
- Population Healthy Nuclei (%) [4]: 57%
- Population Hoechst High Intensity Objects (%) [4]: 8%
- Population Membrane Permeable-Phenotype (%) [4]: 34%
- Population Mitochondria Different-Phenotype (%) [4]: 93%
- Population Mitotic Cells (%) [4]: 73%
- Population Normal (%) [4]: 91%
- Population Pyknosed Nuclei (%) [4]: 19%
- Population Tubulin-Different-Phenotype (%) [4]: 97%
- Total Cell Count [4]: 75
- Population Apoptotic (%) [5]: 38%
- Population Fragmented Nuclei (%) [5]: 36%
- Population Healthy Nuclei (%) [5]: 47%
- Population Hoechst High Intensity Objects (%) [5]: 17%
- Population Membrane Permeable-Phenotype (%) [5]: 17%
- Population Mitochondria Different-Phenotype (%) [5]: 5%
- Population Mitotic Cells (%) [5]: 61%
- Population Normal (%) [5]: 82%
- Population Pyknosed Nuclei (%) [5]: 15%
- Population Tubulin-Different-Phenotype (%) [5]: 32%
- Total Cell Count [5]: 142
- Population Apoptotic (%) [6]: 62%
- Population Fragmented Nuclei (%) [6]: 16%
- Population Healthy Nuclei (%) [6]: 71%
- Population Hoechst High Intensity Objects (%) [6]: 10%
- Population Membrane Permeable-Phenotype (%) [6]: 6%
- Population Mitochondria Different-Phenotype (%) [6]: 25%
- Population Mitotic Cells (%) [6]: 37%
- Population Normal (%) [6]: 89%
- Population Pyknosed Nuclei (%) [6]: 12%
- Population Tubulin-Different-Phenotype (%) [6]: 21%
- Total Cell Count [6]: 83
- Population Apoptotic (%) [7]: 92%
- Population Fragmented Nuclei (%) [7]: 32%
- Population Healthy Nuclei (%) [7]: 15%
- Population Hoechst High Intensity Objects (%) [7]: 16%
- Population Membrane Permeable-Phenotype (%) [7]: 25%
- Population Mitochondria Different-Phenotype (%) [7]: 43%
- Population Mitotic Cells (%) [7]: 7%
- Population Normal (%) [7]: 83%
- Population Pyknosed Nuclei (%) [7]: 51%
- Population Tubulin-Different-Phenotype (%) [7]: 93%
- Total Cell Count [7]: 125
- Population Apoptotic (%) [8]: 47%
- Population Fragmented Nuclei (%) [8]: 24%
- Population Healthy Nuclei (%) [8]: 52%
- Population Hoechst High Intensity Objects (%) [8]: 14%
- Population Membrane Permeable-Phenotype (%) [8]: 42%
- Population Mitochondria Different-Phenotype (%) [8]: 89%
- Population Mitotic Cells (%) [8]: 52%
- Population Normal (%) [8]: 85%
- Population Pyknosed Nuclei (%) [8]: 23%
- Population Tubulin-Different-Phenotype (%) [8]: 81%
- Total Cell Count [8]: 74
- Population Apoptotic (%) [9]: 81%
- Population Fragmented Nuclei (%) [9]: 39%
- Population Healthy Nuclei (%) [9]: 48%
- Population Hoechst High Intensity Objects (%) [9]: 18%
- Population Membrane Permeable-Phenotype (%) [9]: 9%
- Population Mitochondria Different-Phenotype (%) [9]: 4%
- Population Mitotic Cells (%) [9]: 18%
- Population Normal (%) [9]: 81%
- Population Pyknosed Nuclei (%) [9]: 11%
- Population Tubulin-Different-Phenotype (%) [9]: 22%
- Total Cell Count [9]: 166
- Population Apoptotic (%) [10]: 33%
- Population Fragmented Nuclei (%) [10]: 36%
- Population Healthy Nuclei (%) [10]: 61%
- Population Hoechst High Intensity Objects (%) [10]: 15%
- Population Membrane Permeable-Phenotype (%) [10]: 16%
- Population Mitochondria Different-Phenotype (%) [10]: 3%
- Population Mitotic Cells (%) [10]: 66%
- Population Normal (%) [10]: 84%
- Population Pyknosed Nuclei (%) [10]: 2%
- Population Tubulin-Different-Phenotype (%) [10]: 51%
- Total Cell Count [10]: 160
- Population Apoptotic (%) [11]: 93%
- Population Fragmented Nuclei (%) [11]: 52%
- Population Healthy Nuclei (%) [11]: 26%
- Population Hoechst High Intensity Objects (%) [11]: 37%
- Population Membrane Permeable-Phenotype (%) [11]: 23%
- Population Mitochondria Different-Phenotype (%) [11]: 47%
- Population Mitotic Cells (%) [11]: 6%
- Population Normal (%) [11]: 62%
- Population Pyknosed Nuclei (%) [11]: 20%
- Population Tubulin-Different-Phenotype (%) [11]: 85%
- Total Cell Count [11]: 124
- Population Apoptotic (%) [12]: 63%
- Population Fragmented Nuclei (%) [12]: 36%
- Population Healthy Nuclei (%) [12]: 53%
- Population Hoechst High Intensity Objects (%) [12]: 32%
- Population Mitochondria Different-Phenotype (%) [12]: 30%
- Population Mitotic Cells (%) [12]: 36%
- Population Normal (%) [12]: 67%
- Population Pyknosed Nuclei (%) [12]: 9%
- Total Cell Count [12]: 167

— ChEMBL document CHEMBL4689842, “EUbOPEN Chemogenomics Library wave 1” (2021)
